Here are results for 14 compounds from ChEMBL document CHEMBL4368886, “Design, synthesis, and biological activity of novel ammonium salts containing sterically hindered phenolic fragment and phosphoryl group” (Medchemcomm, 2018).

Assay [1] deals with Bacillus cereus. Description: Antimicrobial activity against Bacillus cereus ATCC 8035 measured every 24 hrs for 5 days by two-fold serial dilution method. Format: functional.
Assay [2] concerns Escherichia coli. Put plainly: Antimicrobial activity against Escherichia coli CDC F-50 measured every 24 hrs for 5 days by two-fold serial dilution method. In kind it is functional.
For assay [3], the system named is Staphylococcus aureus. Put plainly: Antimicrobial activity against Staphylococcus aureus 209p measured every 24 hrs for 5 days by two-fold serial dilution method. In kind it is functional.
Assay [4] concerns Staphylococcus aureus. Put plainly: Bactericidal activity against Staphylococcus aureus 209p measured after 4 hrs. Format: functional. The essentials: (§1)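 Microbicidal (bactericidal/fungicidal) concentration, killing of microbial cells, determined per literature procedures; tests in duplicate, repeated twice.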
Assay [5] relates to Candida albicans. Put plainly: Bactericidal activity against Candida albicans 855-653 measured after 4 hrs. In kind it is functional. An outline of the steps: as §1
Assay [6] relates to Bacillus cereus. Put plainly: Bactericidal activity against Bacillus cereus ATCC 8035 measured after 4 hrs. Format: functional. An outline of the steps: as §1
In assay [7] the test system is Trichophyton mentagrophytes. Description: Antimicrobial activity against Trichophyton mentagrophytes var. gypseum 1773 measured after 14 days by two-fold serial dilution method. Format: functional.
The test system of assay [8] is Pseudomonas aeruginosa. Put plainly: Bactericidal activity against Pseudomonas aeruginosa ATCC 9027 measured after 4 hrs. In kind it is functional. An outline of the steps: as §1
Assay [9] deals with Aspergillus niger. Put plainly: Bactericidal activity against Aspergillus niger BKMF-1119 measured after 4 hrs. In kind it is functional, organism-based. An outline of the steps:
as §1

Assay [10] deals with Aspergillus niger. Description: Antimicrobial activity against Aspergillus niger BKMF-1119 measured after 14 days by two-fold serial dilution method. Format: functional, organism-based.
The test system of assay [11] is Candida albicans. Put plainly: Antimicrobial activity against Candida albicans 855-653 measured after 14 days by two-fold serial dilution method. Format: functional.
Assay [12] deals with Trichophyton mentagrophytes var. granulosum. Description: Bactericidal activity against Trichophyton mentagrophytes var. granulosum 1773 measured after 4 hrs. In kind it is functional. The essentials:
as §1

Assay [13] relates to Escherichia coli. Put plainly: Bactericidal activity against Escherichia coli CDC F-50 measured after 4 hrs. Format: functional. An outline of the steps: as §1
Assay [14] relates to Pseudomonas aeruginosa. Put plainly: Antimicrobial activity against Pseudomonas aeruginosa ATCC 9027 measured every 24 hrs for 5 days by two-fold serial dilution method. Format: functional.

Converted amounts (≈) assume the structure as drawn. The source made the active and inactive calls.

Broadly, the MIC is the smallest concentration in the dilution series that meets the test's criterion for growth inhibition. Regarding `O=C(N[C@H](CO)[C@H](O)c1ccc([N+](=O)[O-])cc1)C(Cl)Cl` [CHLORAMPHENICOL], the MIC in assay [1] was found to be 193 µM (≈ 62.4 µg/mL); in assay [2], 386 µM (≈ 125 µg/mL); in assay [3], 193 µM (≈ 62.4 µg/mL).

In the case of `CC[N+](C)(C)CCNC(=O)CCc1cc(C(C)(C)C)c(O)c(C(C)(C)C)c1`, the MIC result in [4], in assay [1], in assay [5], in [6], in assay [7] and in assay [8] was “inactive” throughout. For the same compound, the MIC entry in [9], in [2], in assay [10], in assay [3], in [12] and in [13] was “inactive” throughout. In addition, in [14], the MIC result is “inactive”. Further, in assay [11] (855-653, 336 h), inhibition of growth (MIC) required 68.5 µM.

For `CCCCCCCCCCCC[N+](C)(C)CCNC(c1cc(C(C)(C)C)c(O)c(C(C)(C)C)c1)P(=O)(OCC)OCC` (centres undefined), the MIC was determined as 45.2 µM in [4]; 361 µM in [1]; 45.2 µM in [5] (855-653, 4 h); 361 µM in assay [6] (ATCC 8035, 4 h); 45.2 µM in assay [3]; 45.2 µM in [11] (855-653, 336 h). The MIC result in assay [7], in [8], in assay [9], in assay [2], in [10] and in [12] was “inactive” throughout. Moreover, the MIC result in assay [13] and in assay [14] was “inactive” each time.

In the case of `CC[N+](C)(C)CCCNC(=O)CCc1cc(C(C)(C)C)c(O)c(C(C)(C)C)c1`, the MIC entry in [4], in assay [1], in assay [6], in assay [7], in assay [8] and in assay [9] was “inactive” each time. In addition, the MIC result in assay [2], in [10], in assay [3], in [12], in assay [13] and in assay [14] was “inactive” each time. In addition, the MIC in assay [5] (855-653, 4 h) stood at 265 µM; in assay [11] (855-653, 336 h), 265 µM.

As to `CCCCCCCCCCCCCCCC[N+](C)(C)CCCNC(=O)CCc1cc(C(C)(C)C)c(O)c(C(C)(C)C)c1`, the MIC result in [4], in assay [7], in [8], in assay [9], in assay [2] and in assay [10] was “inactive” throughout. In addition, the MIC result in assay [12], in assay [13] and in assay [14] was “inactive” throughout. The MIC in assay [1] was 375 µM; in assay [5] (855-653, 4 h) it was 375 µM; in [6] (ATCC 8035, 4 h) it was 375 µM; in assay [3], 47 µM; in [11] (855-653, 336 h) it was 187 µM.

On to `CCCCCCCCCCCCCCCC[N+](C)(C)CCNC(=O)CCc1cc(C(C)(C)C)c(O)c(C(C)(C)C)c1`, for which the MIC entry in [4], in assay [6], in assay [7], in assay [8], in assay [9] and in assay [2] was “inactive” throughout. Besides, the MIC result in assay [10], in assay [12], in assay [13] and in assay [14] was “inactive” throughout. Besides, the MIC turned out to be 383 µM in assay [1]; 383 µM in [5] (855-653, 4 h); 95.7 µM in assay [3]; 383 µM in assay [11] (855-653, 336 h).

Consider `CC(C)OP(=O)(OC(C)C)C(NCC[N+](C)(C)Cc1ccccc1)c1cc(C(C)(C)C)c(O)c(C(C)(C)C)c1` (centres undefined), for which the MIC came out at 97.3 µM in assay [4]; 48.8 µM in assay [1]; 48.8 µM in assay [6] (ATCC 8035, 4 h); 24.3 µM in assay [3]; 195 µM in [11] (855-653, 336 h). Moreover, the MIC result in [5], in assay [7], in [8], in assay [9], in [2] and in assay [10] was “inactive” each time. Also, the MIC result in [12], in assay [13] and in assay [14] was “inactive” each time.

Turning to `CCOP(=O)(OCC)C(NCC[N+](C)(C)Cc1ccccc1)c1cc(C(C)(C)C)c(O)c(C(C)(C)C)c1` (centres undefined), the MIC in [4] amounted to 407 µM; in [1] it was 6.4 µM; in assay [5] (855-653, 4 h), 177 µM; in assay [6] (ATCC 8035, 4 h), 102 µM; in assay [3] it was 51 µM; in assay [11] (855-653, 336 h) it was 177 µM. Also, the MIC result in [7], in assay [8], in assay [9], in [2], in assay [10] and in [12] was “inactive” each time. Also, the MIC result in [13] and in [14] was “inactive” each time.

For `CCOP(=O)(OCC)C(NCC[N+](C)(C)CC)c1cc(C(C)(C)C)c(O)c(C(C)(C)C)c1` (centres undefined), the MIC in assay [4] came to 56.8 µM; in [1], 56.8 µM; in assay [6] (ATCC 8035, 4 h), 56.8 µM; in assay [3] it was 56.8 µM. The MIC result in [5], in [7], in assay [8], in assay [9], in assay [2] and in assay [10] was “inactive” in each case. Further, the MIC entry in assay [11], in assay [12], in assay [13] and in assay [14] was “inactive” in each case.

For the compound `CCCCCCCCCC[N+](C)(C)CCCNC(=O)CCc1cc(C(C)(C)C)c(O)c(C(C)(C)C)c1`, the minimum inhibitory concentration (MIC) in assay [4] was determined as 3.3 µM; in [1], 6.7 µM; in assay [5] (855-653, 4 h), 0.9 µM; in assay [6] (ATCC 8035, 4 h), 107 µM; in [8] (ATCC 9027, 4 h), 26.8 µM; in assay [2], 26.8 µM. Further, the minimum inhibitory concentration (MIC) was determined as 1.5 µM in assay [3]; 0.9 µM in assay [11] (855-653, 336 h); 53.6 µM in [13] (CDC F-50, 4 h); 26.8 µM in assay [14]. For the same compound, the MIC entry in [7], in assay [9], in assay [10] and in assay [12] was “inactive” in each case.

In the case of `CCCCCCCCCCCC[N+](C)(C)CCNC(=O)CCc1cc(C(C)(C)C)c(O)c(C(C)(C)C)c1`, the MIC in [4] amounted to 52.4 µM; in assay [1] it was 419 µM; in [5] (855-653, 4 h), 419 µM; in [6] (ATCC 8035, 4 h), 419 µM; in assay [3], 52.4 µM; in assay [11] (855-653, 336 h) it was 419 µM. Also, the MIC result in [7], in assay [8], in [9], in assay [2], in assay [10] and in [12] was “inactive” each time. Moreover, the MIC result in [13] and in [14] was “inactive” each time.

In the case of `CC[N+](C)(C)CCCNC(c1cc(C(C)(C)C)c(O)c(C(C)(C)C)c1)P(=O)(OC(C)C)OC(C)C` (centres undefined), the MIC amounted to 105 µM in assay [4]; 105 µM in assay [1]; 422 µM in [5] (855-653, 4 h); 421 µM in assay [6] (ATCC 8035, 4 h); 105 µM in assay [3]; 422 µM in assay [11] (855-653, 336 h). Besides, the MIC entry in [7], in assay [8], in [9], in assay [2], in [10] and in assay [12] was “inactive” each time. Further, the MIC result in [13] and in assay [14] was “inactive” each time.

For the compound `CCCCCCCC[N+](C)(C)CCCNC(=O)CCc1cc(C(C)(C)C)c(O)c(C(C)(C)C)c1`, the MIC came to 28 µM in [4]; 28.1 µM in assay [1]; 56.3 µM in [5] (855-653, 4 h); 28.1 µM in [6] (ATCC 8035, 4 h); 28 µM in [3]; 28 µM in assay [11] (855-653, 336 h). For the same compound, the MIC result in assay [7], in [8], in [9], in assay [2], in assay [10] and in [12] was “inactive” throughout. For the same compound, the MIC entry in assay [13] and in assay [14] was “inactive” throughout.

In the case of `CCn1cc(C(=O)O)c(=O)c2cc(F)c(N3CCNCC3)cc21` [NORFLOXACIN], the MIC in assay [4] stood at 7.5 µM (≈ 2.4 µg/mL); in assay [1] it was 25 µM (≈ 7.98 µg/mL); in [6] (ATCC 8035, 4 h) it was 50 µM (≈ 16 µg/mL); in [8] (ATCC 9027, 4 h) it was 48.8 µM (≈ 15.6 µg/mL); in assay [2] it was 4.7 µM (≈ 1.5 µg/mL); in assay [3] it was 7.5 µM (≈ 2.4 µg/mL). Besides, the MIC in assay [13] (CDC F-50, 4 h) was determined as 4.7 µM (≈ 1.5 µg/mL); in [14] it was 9.4 µM (≈ 3 µg/mL).
